This is a sample that favours compounds with a hit; in the whole collection about 2.8% have one here.
NPY1 pot ag – human NPY-Y1 potentiation or agonism, primary screen. 0.37% of 220,000 active. NPY-Y1 expressing cells, potentiator/agonist activation. activation, % at 3.6 µM. P25929. AID 1304; in the data active = activation above about 33%, passing the limit was not always enough;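 note: cells stimulated with NPY at EC10 then isoproterenol at EC100; 0% = low agonist plus stimulus and 100% = saturating agonist plus stimulus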
Measles CPE – protection of cells from measles virus | protection (pct of control), % at 4 µM | 1.5% of 140,000 active | Measles virus-infected cells, CPE protection, absorbance; in the data active = protection mostly above about 24%, no sharp cut-off; inactive = mostly below about 26%
NPY Y2 blocker – NPY-Y2 (human) receptor antagonism. 0.99% of 140,000 active. NPY-Y2 expressing cells, antagonist mode. AID 793. inhibition, % at 2.7 µM. P49146; in the data active = inhibition above about 17%;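 note: 0% = vehicle with agonist challenge and 100% = reference antagonist with challenge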
Target sequence (P49146 whole entry, looked up): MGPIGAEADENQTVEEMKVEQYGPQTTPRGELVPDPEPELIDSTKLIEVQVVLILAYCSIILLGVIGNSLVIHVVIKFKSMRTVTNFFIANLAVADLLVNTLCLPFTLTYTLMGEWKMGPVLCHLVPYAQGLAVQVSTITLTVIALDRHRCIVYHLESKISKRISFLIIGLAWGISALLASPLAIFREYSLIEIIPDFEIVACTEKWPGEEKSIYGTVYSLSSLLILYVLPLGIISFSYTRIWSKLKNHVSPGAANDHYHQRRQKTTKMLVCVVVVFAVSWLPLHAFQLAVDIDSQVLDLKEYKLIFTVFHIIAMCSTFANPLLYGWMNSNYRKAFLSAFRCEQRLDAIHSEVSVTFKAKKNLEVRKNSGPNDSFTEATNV
NPY-Y2 PAM-ag – potentiators or agonists of human neuropeptide Y receptor Y2; AID 1359; P49146; 0.45% of 220,000 active; cells expressing NPY-Y2, potentiator/agonist read-out; activation, % at 3.6 µM; in the data active = activation above about 27%;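 note: cells stimulated with NPY near EC25 plus isoproterenol at EC100; 0% = vehicle plus submaximal agonist and 100% = vehicle plus saturating agonist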
NPY Y1 blocker – NPY-Y1 (human) receptor antagonism; HEK293-CNG Y1 cells, membrane potential fluorescence; NPY at EC95, then isoproterenol; P25929; 1% of 200,000 active; inhibition, % at 3.6 µM;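 active = inhibition above the campaign mean inhibition of all tested compounds plus 3 SD, cut at about 20% in these data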;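 note: 0% = DMSO wells given NPY plus isoproterenol and 100% = isoproterenol alone without NPY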
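System: HEK293 cells with Y1 receptor plus CNG channel / Probe or stimulus: NPY 25 nM then isoproterenol 1 µM plus Ro 20-1724 25 µM / Compound: one concentration, 3.6 µM, in 0.4% DMSO / Schedule: compound incubation 1 h at room temperature, readout 45 min post-stimulation / Measured by: membrane potential fluorescence / Read-out: % inhibition of NPY effect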
Rad51 HR inh – Rad51 (human) homologous recombination inhibition. Q06609. hRad51 DNA strand exchange, fluorescence dequenching. inhibition, % at 10 µM. 0.085% of 200,000 active;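 active = inhibition above 40% at the single screening dose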;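 note: 0% = DMSO control wells and 100% = blanks with heterologous ssDNA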
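Read-out basis: percent inhibition relative to plate controls and blanks / Assay system: human Rad51 nucleoprotein filaments preassembled on unlabelled ssDNA / Timing: filaments 15 min 37 °C, then compound 30 min / Control set: per-plate controls and blanks / Technique: fluorescence dequenching at 485/520 nm / Compound: 10 µM final, single point / Also added: Fluorescein- and BHQ1-tagged 47-mer duplex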
* = called active by the depositor; i = inactive; . = no result shown.

SMILES	NPY1 pot ag	Measles CPE	NPY Y2 blocker	NPY-Y2 PAM-ag	NPY Y1 blocker	Rad51 HR inh
O=C1CSC(c2cn(-c3ccccc3)nc2-c2cc3ccccc3oc2=O)N1Cc1ccccc1 (centres undefined)	-28	5	3	-15	11	-5
CS(=O)(=O)N(CC(=O)Nc1ccc(S(=O)(=O)N2CCCC2)cc1)c1ccccc1	7	.	.	-1	6	1
CCOc1ccccc1OCCCOc1ccc(C)cc1Br	-12	33*	2	-9	6	.
CCC(=O)Nc1c2c(nn1-c1ccc(F)cc1)CS(=O)C2 (centres undefined)	9	3	2	-7	2	-5
Cc1ccccc1Cn1nc(C)c(NC(=O)c2sc3ccccc3c2Cl)c1C	6	64*	8	3	0	0
NS(=O)(=O)c1ccc(CNS(=O)(=O)c2cccc3nonc23)cc1	16	.	.	-2	.	20
O=C(NCc1ccco1)c1cccc(C(F)(F)F)c1	13	.	.	3	0	2
COC(=O)[C@@H](NC(=O)Nc1ccc(C(C)=O)cc1)C(C)C	5	104*	0	8	-5	7
Brc1ccc(N/N=C(/N=Nc2nn[nH]n2)c2ccccc2)cc1	64*	.	.	53*	-17	16
CCCn1c(N2CCN(CC(=O)NCc3cccs3)CC2)nc2ccccc21	-16	61*	2	-6	4	6
COc1ccc(C(=O)N/C(=C\c2cn(C)c3ccccc23)C(=O)OCC(C)C)cc1	-8	9	-1	4	3	-3
CCCCCCC(=O)NC(Nc1ccc(S(N)(=O)=O)cc1)C(Cl)(Cl)Cl (centres undefined)	3	32*	-1	-15	-4	0
COc1ccc(CNC(=O)C(c2ccco2)N(C(=O)c2ccccn2)c2ccccc2)cc1 (centres undefined)	-9	.	.	-17	6	15
Cn1nc(C(F)(F)F)c(-c2ccc(Br)cc2)c1NC(=O)Nc1ccc(F)cc1F	108*	.	.	99*	.	15
COc1cc(NC(=O)Cc2ccccc2)ccc1NC(=O)c1ccco1	0	64*	1	4	6	-3
O=C1c2cccc3c(N4CCCCC4)ccc(c23)C(=O)N1CCO	-21	1	2	-19	3	-101
Nc1nc(Nc2ccccc2F)nc(NCCO)c1[N+](=O)[O-]	-6	.	.	12	.	-7
c1ccc(Nc2c3c(nc4ccccc24)CCC3)cc1	-41	.	.	-37	20*	.
Cc1ccc(NC(=S)NNC(=O)c2nn(C)c(C)c2Cl)cc1	-13	102*	3	-9	3	.
O=C(NCc1cccnc1)C1CCN(C(=O)c2ccc(Cl)cc2Cl)CC1	4	35*	0	4	1	6
CC(C)Cc1nnc(NC(=O)c2cc(-c3ccccc3)nc3ccccc23)s1	10	44*	3	4	4	6
COCC(=O)Nc1nc2ccccc2s1	108*	4	0	64*	1	-3
COc1ccccc1NC(=O)c1cc2cc(Br)ccc2cc1O	96*	.	.	86*	.	-1
O=C1N(c2cccc(Cl)c2)C(c2ccccc2)N2CCCN12 (centres undefined)	-3	11	2	14	2	-1
CC(C)=CCC12Oc3cc(O)ccc3C1(O)Oc1cc(O)c([C@H]3C=C(C)CC(c4ccc(O)cc4O)[C@H]3C(=O)c3ccc(O)cc3O)c(O)c1C2=O (some centres undefined)	.	.	.	.	.	1
SMILES	NPY1 pot ag	Measles CPE	NPY Y2 blocker	NPY-Y2 PAM-ag	NPY Y1 blocker	Rad51 HR inh
Cc1nnc(-c2cnn(C)c2N)n1CCCN1CCOCC1	1	.	.	-3	-1	-1
CC1(CC(=O)N/N=C/c2cc([N+](=O)[O-])c(O)cc2O)OCCO1	11	.	.	-10	1	-3
CCCCN(C(=O)NC(=O)Nc1ccccc1OC)S(C)(=O)=O	16	28*	3	3	2	-4
CN(c1ccccc1C(=O)NC1CCCCC1)S(=O)(=O)c1ccccc1	-5	.	.	-17	20*	6
COc1ccc(CC(=O)N2CCN(c3ccccn3)CC2)cc1	-2	7	1	-6	-3	4
CCSc1nnc(NC(=O)COc2ccc(Cl)cc2)s1	6	.	.	3	3	12
CCN1/C(=C/C=C/c2oc3ccc(-c4ccccc4)cc3[n+]2CC)Oc2ccc(-c3ccccc3)cc21	-31	.	.	3	22*	i
Cc1cc([N+](=O)[O-])ccc1NC(=O)C[n+]1ccc(N(C)C)cc1	3	.	.	8	-1	18
COc1ccc(C2=Nn3c(nnc3C3CCCCC3)SC2)cc1OC	-68	4	58*	-22	27*	-2
Cc1ccc(F)cc1NCC(=O)Nc1ccc(Cl)cc1F	-4	28	3	5	1	7
CC(C)(C)C(=O)COC(=O)c1ccc(O)cc1	-1	55*	-1	5	4	0
Oc1ccc(Oc2ccc3c(C(F)(F)F)cc(C(F)(F)F)nc3n2)cc1	40*	5	0	49*	-7	0
Cc1cccc(C(=O)NC(CC(=O)O)c2ccc(OC3CCCC3)cc2)c1[N+](=O)[O-] (centres undefined)	-18	.	.	-7	10	44*
O=C(c1ccc(Cl)cc1)N1CCCC(c2ccccc2)=N1	11	5	0	16	2	-5
O=c1cc(NC2CCCCC2)c2ccccc2o1	2	20*	3	13	2	2
O=C(COC(=O)c1ccc(Br)o1)Nc1cccc(S(=O)(=O)N2CCCCCC2)c1	5	34*	0	-27	-6	1
C=CCOc1nc(-c2ccncc2)nc2ccccc12	-15	30*	7	-12	10	5
CC(C)NCC(O)COc1ccc2c(c1)CCC2 (centres undefined)	105*	7	3	96*	-12	.
CCc1nn(C)c(-c2n[nH]c(=S)n2N)c1Cl	6	44*	-2	4	2	1
O=C(CSc1nc2ccccc2c(=O)n1Cc1ccco1)N1CCN(c2ccccc2)CC1	5	45*	12	0	9	2
O=C(/C=C/c1cccc([N+](=O)[O-])c1)NCCSCc1ccc(Cl)cc1	-28	6	6	-2	4	.
CC(C)(C)N(NC(=O)c1ccccc1)C(=O)c1ccc(C(=O)N(NC(=O)c2ccccc2)C(C)(C)C)cc1	-7	13	2	8	4	.
COc1ccc(-n2nc(C(=O)c3cccs3)cc(-c3nc4ccccc4[nH]3)c2=N)cc1	33	14	-1	28	-8	.
Cc1nn2c3ccccc3n(CCN3CCCCC3)c2nc1=O	15	9	1	2	1	3
O=C1Nc2ccc(NS(=O)(=O)c3cccs3)c3cccc1c23	0	44*	3	-5	4	.
CC(C)CCn1c(CN2CCN(Cc3ccccc3)CC2)nc2c1c(=O)[nH]c(=O)n2C	-17	41*	3	6	-1	-1
